Laboratory results: ChEMBL document CHEMBL1154871, “Synthesis of new spiroindolinones incorporating a benzothiazole moiety as antioxidant agents” (Eur J Med Chem, 2010)

What was measured:
Format in all cases: functional
[1] = tested on: Radical scavenging activity; experiment: Antioxidant activity assessed as DPPH radical scavenging activity after 30 mins by spectrophotometry
Procedure, shortened: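 Test compounds (0.2–6.25 mM) dissolved in DMSO, added to 6×10^-5 M methanolic DPPH. Mixture held 30 min at room temperature in the dark, then absorbance read at 517 nm against methanol. Scavenging % = [1 − A_sample/A_control] × 100, with a negative control lacking sample. Triplicates averaged; EC50 taken from dose–response.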

[2] = Antioxidant activity assessed as reduction of […]/ferricyanide complex after 20 mins by spectrophotometry
Procedure, shortened: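 Compounds (1.6–6.25 mM) mixed with 0.2 M phosphate buffer, pH 6.6, and 1% potassium ferricyanide, 20 min at 50 °C. Stopped with 1% TCA and centrifuged at 2790 g for 10 min. Supernatant plus water and 0.1% FeCl3 read at 700 nm. EC50 is the concentration giving absorbance 0.5. Mean ± SD of triplicates.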

[3] = Antioxidant activity assessed as trolox equivalent of ABTS free radical scavenging activity after 6 mins by […]
Procedure, shortened: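 ABTS radical cation solution was added to compounds (0.2–6.25 mM). Decrease in absorbance at 734 nm was read exactly 6 min after mixing, with ethanol blanks. A Trolox standard curve (final 0–20 µM in ethanol) gives TEAC, the mM Trolox equivalent to 1 mM compound. Run in triplicate.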

[4] = Antioxidant activity assessed as inhibition of Fe(3+)/ascorbate-induced lipid peroxidation in liposomes after 1 hr by TBARS assay
Procedure, shortened: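 Lecithin liposomes were sonicated in 10 mmol/L phosphate buffer, pH 7.4. Final mix: 3.08 mg liposome/mL, 123.2 µmol FeCl3, 123.2 µmol ascorbic acid, test compound 0.025–0.4 mM. Incubated 1 h at 37 °C. MDA measured by TBA reaction; n-butanol layer read at 532 nm against a lecithin-free blank. EC50 is the concentration reducing TBARS to 50% of control.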

SNB-19 = experiment: Growth inhibition in human SNB19 cells assessed as viable cells at 10 uM after 48 hrs by sulforhodamine B assay; settings: SNB-19, 48 h, read-out: Activity
SNB-75 = experiment: Growth inhibition in human SNB75 cells assessed as viable cells at 10 uM after 48 hrs by sulforhodamine B assay; settings: SNB-75, 48 h, read-out: Activity
SF-268 = experiment: Growth inhibition in human SF268 cells assessed as viable cells at 10 uM after 48 hrs by sulforhodamine B assay; settings: SF-268, 48 h, read-out: Activity
SF-539 = experiment: Growth inhibition in human SF539 cells assessed as viable cells at 10 uM after 48 hrs by sulforhodamine B assay; settings: SF-539, 48 h, read-out: Activity
U-251 = experiment: Growth inhibition in human U251 cells assessed as viable cells at 10 uM after 48 hrs by sulforhodamine B assay; settings: U-251, 48 h, read-out: Activity
Procedure, shortened: (§1)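 NCI 60-line screen, single dose 10^-5 M, 48 h continuous exposure. Cells grown in RPMI 1640 with 5% FBS and 2 mM L-glutamine, plated at 5000–40,000 cells/well and preincubated 24 h at 37 °C, 5% CO2. Drug stocks in DMSO. Endpoint: TCA fixation, SRB staining, absorbance at 515 nm. Growth % relative to untreated controls and time-zero plates.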

OVCAR-3 = experiment: Growth inhibition in human OVCAR-3 cells assessed as viable cells at 10 uM after 48 hrs by sulforhodamine B assay; settings: OVCAR-3, 48 h, read-out: Activity
UACC-62 = experiment: Growth inhibition in human UACC62 cells assessed as viable cells at 10 uM after 48 hrs by sulforhodamine B assay; settings: UACC-62, 48 h, read-out: Activity
IGROV-1 = experiment: Growth inhibition in human IGROV1 cells assessed as viable cells at 10 uM after 48 hrs by sulforhodamine B assay; settings: IGROV-1, 48 h, read-out: Activity
SK-MEL-5 = experiment: Growth inhibition in human SK-MEL-5 cells assessed as viable cells at 10 uM after 48 hrs by sulforhodamine B assay; settings: SK-MEL-5, 48 h, read-out: Activity
[5] = Growth inhibition in human Hs 578T cells assessed as viable cells at 10 uM after 48 hrs by sulforhodamine B assay; settings: read-out: Activity; procedure, shortened: as §1
M14 = experiment: Growth inhibition in human M14 cells assessed as viable cells at 10 uM after 48 hrs by sulforhodamine B assay; settings: M14, 48 h, read-out: Activity; procedure, shortened: as §1
LOX IMVI = experiment: Growth inhibition in human LOXIMVI cells assessed as viable cells at 10 uM after 48 hrs by sulforhodamine B assay; settings: read-out: Activity
SF-295 = experiment: Growth inhibition in human SF295 cells assessed as viable cells at 10 uM after 48 hrs by sulforhodamine B assay; settings: SF-295, 48 h, read-out: Activity
PC-3 = experiment: Growth inhibition in human PC3 cells assessed as viable cells at 10 uM after 48 hrs by sulforhodamine B assay; settings: PC-3, 48 h, read-out: Activity; procedure, shortened: as §1
OVCAR-8 = experiment: Growth inhibition in human OVCAR8 cells assessed as viable cells at 10 uM after 48 hrs by sulforhodamine B assay; settings: OVCAR-8, 48 h, read-out: Activity
MDA-MB-231 = experiment: Growth inhibition in human MDA-MB-231/ATCC cells assessed as viable cells at 10 uM after 48 hrs by sulforhodamine B assay; settings: MDA-MB-231, 48 h, read-out: Activity; procedure, shortened: as §1
DU-145 = experiment: Growth inhibition in human DU145 cells assessed as viable cells at 10 uM after 48 hrs by sulforhodamine B assay; settings: DU-145, 48 h, read-out: Activity; procedure, shortened: as §1
UO-31 = experiment: Growth inhibition in human UO31 cells assessed as viable cells at 10 uM after 48 hrs by sulforhodamine B assay; settings: UO-31, 48 h, read-out: Activity; procedure, shortened: as §1
UACC-257 = experiment: Growth inhibition in human UACC257 cells assessed as viable cells at 10 uM after 48 hrs by sulforhodamine B assay; settings: UACC-257, 48 h, read-out: Activity
SK-MEL-2 = experiment: Growth inhibition in human SK-MEL-2 cells assessed as viable cells at 10 uM after 48 hrs by sulforhodamine B assay; settings: SK-MEL-2, 48 h, read-out: Activity
SK-MEL-28 = experiment: Growth inhibition in human SK-MEL-28 cells assessed as viable cells at 10 uM after 48 hrs by sulforhodamine B assay; settings: SK-MEL-28, 48 h, read-out: Activity; procedure, shortened: as §1
CAKI-1 = experiment: Growth inhibition in human Caki1 cells assessed as viable cells at 10 uM after 48 hrs by sulforhodamine B assay; settings: CAKI-1, 48 h, read-out: Activity; procedure, shortened: as §1
SN12C = experiment: Growth inhibition in human SN12C cells assessed as viable cells at 10 uM after 48 hrs by sulforhodamine B assay; settings: read-out: Activity; procedure, shortened: as §1
Malme-3M = experiment: Growth inhibition in human MALME-3M cells assessed as viable cells at 10 uM after 48 hrs by sulforhodamine B assay; settings: read-out: Activity
A498 = experiment: Growth inhibition in human A498 cells assessed as viable cells at 10 uM after 48 hrs by sulforhodamine B assay; settings: A498, 48 h, read-out: Activity; procedure, shortened: as §1
786-0 = experiment: Growth inhibition in human 786-0 cells assessed as viable cells at 10 uM after 48 hrs by sulforhodamine B assay; settings: 786-0, 48 h, read-out: Activity; procedure, shortened: as §1
MDA-MB-435 = experiment: Growth inhibition in human MDA-MB-435 cells assessed as viable cells at 10 uM after 48 hrs by sulforhodamine B assay; settings: MDA-MB-435, 48 h, read-out: Activity
ACHN = experiment: Growth inhibition in human ACHN cells assessed as viable cells at 10 uM after 48 hrs by sulforhodamine B assay; settings: read-out: Activity; procedure, shortened: as §1
BT-549 = experiment: Growth inhibition in human BT549 cells assessed as viable cells at 10 uM after 48 hrs by sulforhodamine B assay; settings: BT-549, 48 h, read-out: Activity; procedure, shortened: as §1
NCI/ADR-RES = experiment: Growth inhibition in human NCI/ADR-RES cells assessed as viable cells at 10 uM after 48 hrs by sulforhodamine B assay; settings: read-out: Activity; procedure, shortened: as §1
TK-10 = experiment: Growth inhibition in human TK10 cells assessed as viable cells at 10 uM after 48 hrs by sulforhodamine B assay; settings: TK-10, 48 h, read-out: Activity; procedure, shortened: as §1
MDA-MB-468 = experiment: Growth inhibition in human MDA-MB-468 cells assessed as viable cells at 10 uM after 48 hrs by sulforhodamine B assay; settings: MDA-MB-468, 48 h, read-out: Activity; procedure, shortened: as §1
MCF7 = experiment: Growth inhibition in human MCF7 cells assessed as viable cells at 10 uM after 48 hrs by sulforhodamine B assay; settings: MCF7, 48 h, read-out: Activity; procedure, shortened: as §1
T47D = experiment: Growth inhibition in human T47D cells assessed as viable cells at 10 uM after 48 hrs by sulforhodamine B assay; settings: read-out: Activity
SK-OV-3 = experiment: Growth inhibition in human SKOV3 cells assessed as viable cells at 10 uM after 48 hrs by sulforhodamine B assay; settings: SK-OV-3, 48 h, read-out: Activity; procedure, shortened: as §1
OVCAR-5 = experiment: Growth inhibition in human OVCAR5 cells assessed as viable cells at 10 uM after 48 hrs by sulforhodamine B assay; settings: OVCAR-5, 48 h, read-out: Activity
OVCAR-4 = experiment: Growth inhibition in human OVCAR4 cells assessed as viable cells at 10 uM after 48 hrs by sulforhodamine B assay; settings: OVCAR-4, 48 h, read-out: Activity

Compound: Cc1ccc2c(c1)C1(Nc3ccccc3S1)C(=O)N2 (stereo unspecified)
- EC50 [1]: 1300 µM
- EC50 [2]: 1360 µM
- EC50 [3]: 1020 µM
- EC50 [4]: 41 µM

Compound: O=C1Nc2ccc(Cl)cc2C12Nc1ccccc1S2 (stereo unspecified)
- EC50 [1]: 1780 µM
- EC50 [2]: 510 µM
- viability at 10 µM (SNB-19): 107%
- viability at 10 µM (SNB-75): 55.8%
- EC50 [3]: 1030 µM
- viability at 10 µM (SF-268): 83.2%
- viability at 10 µM (SF-539): 97.4%
- viability at 10 µM (U-251): 98.5%
- EC50 [4]: 49 µM

Compound: O=C1Nc2ccc([N+](=O)[O-])cc2C12Nc1ccccc1S2 (stereo unspecified)
- EC50 [1]: 1300 µM
- EC50 [2]: 800 µM
- EC50 [3]: 1630 µM
- EC50 [4]: 87 µM

Compound: Cc1ccc2c(c1)C1(Nc3ccccc3S1)C(=O)N2C (stereo unspecified)
- EC50 [1]: 980 µM
- EC50 [2]: 700 µM
- EC50 [3]: 980 µM
- EC50 [4]: 34 µM

Compound: CN1C(=O)C2(Nc3ccccc3S2)c2cc(OC(F)(F)F)ccc21 (stereo unspecified)
- viability at 10 µM (OVCAR-3): 103%
- viability at 10 µM (UACC-62): 80.4%
- viability at 10 µM (IGROV-1): 86.2%
- EC50 [1]: 1620 µM
- viability at 10 µM (SK-MEL-5): 99.7%
- viability at 10 µM [5]: 92.4%
- viability at 10 µM (M14): 102%
- viability at 10 µM (LOX IMVI): 98.6%
- viability at 10 µM (SF-295): 102%
- viability at 10 µM (PC-3): 84.6%
- viability at 10 µM (OVCAR-8): 99.1%
- viability at 10 µM (MDA-MB-231): 96.2%
- viability at 10 µM (DU-145): 107%
- viability at 10 µM (UO-31): 58.3%
- EC50 [2]: 4940 µM
- viability at 10 µM (SNB-19): 92.4%
- viability at 10 µM (UACC-257): 102%
- viability at 10 µM (SK-MEL-2): 101%
- viability at 10 µM (SNB-75): 55.3%
- viability at 10 µM (SK-MEL-28): 103%
- viability at 10 µM (CAKI-1): 96.8%
- EC50 [3]: 1370 µM
- viability at 10 µM (SN12C): 105%
- viability at 10 µM (Malme-3M): 98.5%
- viability at 10 µM (A498): 108%
- viability at 10 µM (SF-268): 97.7%
- viability at 10 µM (786-0): 108%
- viability at 10 µM (SF-539): 116%
- viability at 10 µM (MDA-MB-435): 100%
- viability at 10 µM (ACHN): 80.9%
- viability at 10 µM (BT-549): 108%
- viability at 10 µM (NCI/ADR-RES): 100%
- viability at 10 µM (TK-10): 105%
- viability at 10 µM (U-251): 88.4%
- viability at 10 µM (MDA-MB-468): 112%
- viability at 10 µM (MCF7): 82.8%
- viability at 10 µM (T47D): 60%
- viability at 10 µM (SK-OV-3): 102%
- viability at 10 µM (OVCAR-5): 121%
- EC50 [4]: 84 µM
- viability at 10 µM (OVCAR-4): 73.4%

Compound: CN1C(=O)C2(Nc3ccccc3S2)c2cc(Cl)ccc21 (stereo unspecified)
- EC50 [1]: 1240 µM
- EC50 [2]: 4020 µM
- EC50 [3]: 1140 µM
- EC50 [4]: 75 µM

Compound: CN1C(=O)C2(Nc3ccccc3S2)c2cc(Br)ccc21 (stereo unspecified)
- EC50 [1]: 1010 µM
- EC50 [2]: 4220 µM
- EC50 [3]: 1040 µM
- EC50 [4]: 34 µM

Compound: CN1C(=O)C2(Nc3ccccc3S2)c2cc([N+](=O)[O-])ccc21 (stereo unspecified)
- EC50 [1]: 1270 µM
- EC50 [2]: 5140 µM
- EC50 [3]: 1340 µM
- EC50 [4]: 92 µM

Compound: Cc1c(C)c2c(c(C)c1O)CC[C@@](C)(CCC[C@H](C)CCC[C@H](C)CCCC(C)C)O2 [ALPHA-TOCOPHEROL]
- EC50 [1]: 350 µM
- EC50 [2]: 1950 µM
- EC50 [3]: 1200 µM
- EC50 [4]: 153 µM

Compound: O=C1O[C@H]([C@@H](O)CO)C(O)=C1O [ASCORBIC ACID]
- EC50 [1]: 360 µM
- EC50 [2]: 650 µM
- EC50 [3]: 1200 µM
